Laboratory results: ChEMBL document CHEMBL1155222, “Synthesis and anticancer activity of N-bis(trifluoromethyl)alkyl-N'-thiazolyl and N-bis(trifluoromethyl)alkyl-N'-benzothiazolyl ureas” (2009)
Active and inactive are the calls of the source. No cut-off for these calls is given here.

Key:
Assay type in all cases: functional
HCC 2998 = test: Anticancer activity against human HCC2998 cells after 48 hrs by sulforhodamine B assay
In short: (§1)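 NCI 60-cell-line screen. Cells grown in RPMI 1640 with 5% FBS and 2 mM L-glutamine, plated at 5000–40,000 cells/well, and preincubated 24 h at 37 °C under 5% CO2. Compounds were taken from DMSO stocks and tested at five final concentrations, 10^-4 to 10^-8 M, for 48 h. Cells were TCA-fixed, stained with 0.4% SRB, and read at 515 nm. GI50, TGI and LC50 were derived as log molar values.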

OVCAR-8 = test: Anticancer activity against human OVCAR8 cells after 48 hrs by sulforhodamine B assay; in short: as §1
SF-268 [1] = test: Anticancer activity against human SF268 cells after 48 hrs by sulforhodamine B assay; in short: as §1
SF-539 = test: Anticancer activity against human SF539 cells after 48 hrs by sulforhodamine B assay; in short: as §1
MOLT-4 = test: Anticancer activity against human MOLT4 cells after 48 hrs by sulforhodamine B assay; in short: as §1
NCI-H522 = test: Anticancer activity against human NCI-H522 cells after 48 hrs by sulforhodamine B assay; in short: as §1
HOP-92 = test: Anticancer activity against human HOP92 cells after 48 hrs by sulforhodamine B assay; in short: as §1
DU-145 = test: Anticancer activity against human DU145 cells after 48 hrs by sulforhodamine B assay; in short: as §1
RPMI8266 = test: Anticancer activity against human RPMI8266 cells after 48 hrs by sulforhodamine B assay; in short: as §1
786-0 = test: Anticancer activity against human 786-0 cells after 48 hrs by sulforhodamine B assay; in short: as §1
OVCAR-4 = test: Anticancer activity against human OVCAR4 cells after 48 hrs by sulforhodamine B assay; in short: as §1
U-251 = test: Anticancer activity against human U251 cells after 48 hrs by sulforhodamine B assay
In short: (§2)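 NCI 60-cell-line panel; cells grown in RPMI 1640 with 5% FBS and 2 mM L-glutamine, plated at 5000–40,000 cells/well and preincubated 24 h at 37 °C, 5% CO2. Compounds came from DMSO stocks diluted in medium with gentamicin and were tested at five final concentrations, 10^-4 to 10^-8 M, for 48 h. Cells were fixed with TCA, stained with SRB and read at 515 nm. GI50, TGI and LC50 were derived as log molar values.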

OVCAR-3 = test: Anticancer activity against human OVCAR-3 cells after 48 hrs by sulforhodamine B assay; in short: as §1
HOP-62 = test: Anticancer activity against human HOP62 cells after 48 hrs by sulforhodamine B assay; in short: as §1
NCI-H23 = test: Anticancer activity against human NCI-H23 cells after 48 hrs by sulforhodamine B assay
In short: (§3)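 NCI 60-cell-line screen. Cells were grown in RPMI 1640 with 5% FBS and 2 mM L-glutamine, seeded at 5000–40,000 cells/well and preincubated 24 h at 37 °C, 5% CO2. Compounds in DMSO were diluted in medium with gentamicin and tested at five concentrations (10^-4 to 10^-8 M) for 48 h. Cells were then fixed with TCA, stained with SRB and read at 515 nm.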

PC-3 = test: Anticancer activity against human PC3 cells after 48 hrs by sulforhodamine B assay; in short: as §1
SK-MEL-2 = test: Anticancer activity against human SK-MEL-2 cells after 48 hrs by sulforhodamine B assay; in short: as §1
SR = test: Anticancer activity against human SR cells after 48 hrs by sulforhodamine B assay; in short: as §2
NCI-H460 [2] = test: Anticancer activity against human NCI-H460 cells after 48 hrs by sulforhodamine B assay; in short: as §1
ACHN = test: Anticancer activity against human ACHN cells after 48 hrs by sulforhodamine B assay; in short: as §1
Malme-3M = test: Anticancer activity against human MALME-3M cells after 48 hrs by sulforhodamine B assay; in short: as §1
UACC-257 = test: Anticancer activity against human UACC257 cells after 48 hrs by sulforhodamine B assay; in short: as §2
NCI-H226 = test: Anticancer activity against human NCI-H226 cells after 48 hrs by sulforhodamine B assay; in short: as §1
K562 = test: Anticancer activity against human K562 cells after 48 hrs by sulforhodamine B assay; in short: as §1
RXF 393 = test: Anticancer activity against human RXF393 cells after 48 hrs by sulforhodamine B assay; in short: as §1
HCT-116 = test: Anticancer activity against human HCT116 cells after 48 hrs by sulforhodamine B assay; in short: as §1
NCI-H322M = test: Anticancer activity against human NCI-H322M cells after 48 hrs by sulforhodamine B assay; in short: as §1
A549 = test: Anticancer activity against human A549 cells after 48 hrs by sulforhodamine B assay; in short: as §1
SF-295 = test: Anticancer activity against human SF295 cells after 48 hrs by sulforhodamine B assay; in short: as §1
UO-31 = test: Anticancer activity against human UO31 cells after 48 hrs by sulforhodamine B assay; in short: as §2
BT-549 = test: Anticancer activity against human BT549 cells after 48 hrs by sulforhodamine B assay; in short: as §1
MDA-N = test: Anticancer activity against human MDA-N cells after 48 hrs by sulforhodamine B assay; in short: as §1
M14 = test: Anticancer activity against human M14 cells after 48 hrs by sulforhodamine B assay; in short: as §1
IGROV-1 = test: Anticancer activity against human IGROV1 cells after 48 hrs by sulforhodamine B assay; in short: as §1
SW-620 = test: Anticancer activity against human SW620 cells after 48 hrs by sulforhodamine B assay; in short: as §2
SNB-19 = test: Anticancer activity against human SNB19 cells after 48 hrs by sulforhodamine B assay; in short: as §2
MDA-MB-435 = test: Anticancer activity against human MDA-MB-435 cells after 48 hrs by sulforhodamine B assay; in short: as §1
OVCAR-5 = test: Anticancer activity against human OVCAR5 cells after 48 hrs by sulforhodamine B assay; in short: as §1
CCRF-CEM = test: Anticancer activity against human CCRF-CEM cells after 48 hrs by sulforhodamine B assay; in short: as §1
SK-OV-3 = test: Anticancer activity against human SKOV3 cells after 48 hrs by sulforhodamine B assay; in short: as §1
EKVX = test: Anticancer activity against human EKVX cells after 48 hrs by sulforhodamine B assay; in short: as §1
LOX IMVI = test: Anticancer activity against human LOXIMVI cells after 48 hrs by sulforhodamine B assay; in short: as §1
COLO 205 = test: Anticancer activity against human COLO205 cells after 48 hrs by sulforhodamine B assay; in short: as §1
MCF7 [3] = test: Anticancer activity against human MCF7 cells after 48 hrs by sulforhodamine B assay; in short: as §1
A498 = test: Anticancer activity against human A498 cells after 48 hrs by sulforhodamine B assay; in short: as §1
SK-MEL-5 = test: Anticancer activity against human SK-MEL-5 cells after 48 hrs by sulforhodamine B assay; in short: as §1
CAKI-1 = test: Anticancer activity against human Caki1 cells after 48 hrs by sulforhodamine B assay; in short: as §1
UACC-62 = test: Anticancer activity against human UACC62 cells after 48 hrs by sulforhodamine B assay; in short: as §2
NCI/ADR-RES = test: Anticancer activity against human NCI/ADR-RES cells after 48 hrs by sulforhodamine B assay; in short: as §1
SNB-75 = test: Anticancer activity against human SNB75 cells after 48 hrs by sulforhodamine B assay; in short: as §2
HT-29 = test: Anticancer activity against human HT-29 cells after 48 hrs by sulforhodamine B assay; in short: as §1
T47D = test: Anticancer activity against human T47D cells after 48 hrs by sulforhodamine B assay; in short: as §2
MDA-MB-231 = test: Anticancer activity against human MDA-MB-231 cells after 48 hrs by sulforhodamine B assay; in short: as §1
KM12 = test: Anticancer activity against human KM12 cells after 48 hrs by sulforhodamine B assay; in short: as §1
Hs-578T = test: Anticancer activity against human Hs 578T cells after 48 hrs by sulforhodamine B assay; in short: as §1
SN12C = test: Anticancer activity against human SN12C cells after 48 hrs by sulforhodamine B assay; in short: as §2
HL-60(TB) = test: Anticancer activity against human HL-60(TB) cells after 48 hrs by sulforhodamine B assay; in short: as §3
TK-10 = test: Anticancer activity against human TK10 cells after 48 hrs by sulforhodamine B assay; in short: as §2
SK-MEL-28 = test: Anticancer activity against human SK-MEL-28 cells after 48 hrs by sulforhodamine B assay; in short: as §1
HCT-15 = test: Anticancer activity against human HCT15 cells after 48 hrs by sulforhodamine B assay; in short: as §1
MCF7 [4] = test: Anticancer activity against human MCF7 cells assessed as cell growth at 100 uM after 48 hrs by Alamar blue assay relative to control; settings: MCF7, 48 h, read-out: Activity
In short: (§4)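 NCI one-dose pre-test on MCF7, NCI-H460 and SF-268. Cells were inoculated and preincubated, then exposed to a single 10^-4 M concentration for 48 h. End-point was alamar blue. Results are percent growth versus untreated control cells, with negative values indicating cell kill.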

SF-268 [5] = test: Anticancer activity against human SF268 cells assessed as cell growth at 100 uM after 48 hrs by Alamar blue assay relative to control; settings: SF-268, 48 h, read-out: Activity; in short: as §4
NCI-H460 [6] = test: Anticancer activity against human NCI-H460 cells assessed as cell growth at 100 uM after 48 hrs by Alamar blue assay relative to control; settings: NCI-H460, 48 h, read-out: Activity; in short: as §4

In the case of `FC(F)(F)C(=Cc1nc2ccccc2s1)C(F)(F)F`, the logGI50 (HCC 2998) was “inactive”, the logGI50 (OVCAR-8) was “inactive” and the logGI50 (SF-268 [1]) was “inactive”. The logGI50 (SF-539) was “inactive”, the logGI50 (MOLT-4) was “inactive” and the logGI50 (NCI-H522) was “inactive”. For the same molecule, the logGI50 (HOP-92) was “inactive”, the logGI50 (DU-145) was “inactive” and the logGI50 (RPMI8266) was “inactive”. For the same molecule, the logGI50 (786-0) was “inactive”, the logGI50 (OVCAR-4) was “inactive” and the logGI50 (U-251) was “inactive”. For the same molecule, the logGI50 (OVCAR-3) was “inactive”, the logGI50 (HOP-62) was “inactive” and the logGI50 (NCI-H23) was “inactive”. For the same molecule, the logGI50 (PC-3) was “inactive”, the logGI50 (SK-MEL-2) was “inactive” and the logGI50 (SR) was “inactive”. The logGI50 (NCI-H460 [2]) was “inactive”, the logGI50 (ACHN) was “inactive” and the logGI50 (Malme-3M) was “inactive”. The logGI50 (UACC-257) was “inactive”, the logGI50 (NCI-H226) was “inactive” and the logGI50 (K562) was “inactive”. The logGI50 (RXF 393) was “inactive”, the logGI50 (HCT-116) was “inactive” and the logGI50 (NCI-H322M) was “inactive”. For the same molecule, the logGI50 (A549) was “inactive”, the logGI50 (SF-295) was “inactive” and the logGI50 (UO-31) was “inactive”. For the same molecule, the logGI50 (BT-549) was “inactive”, the logGI50 (MDA-N) was “inactive” and the logGI50 (M14) was “inactive”. For the same molecule, the logGI50 (IGROV-1) was “inactive”, the logGI50 (SW-620) was “inactive” and the logGI50 (SNB-19) was “inactive”. The logGI50 (MDA-MB-435) was “inactive”, the logGI50 (OVCAR-5) was “inactive” and the logGI50 (CCRF-CEM) was “inactive”. For the same molecule, the logGI50 (SK-OV-3) was “inactive”, the logGI50 (EKVX) was “inactive” and the logGI50 (LOX IMVI) was “inactive”. For the same molecule, the logGI50 (COLO 205) was “inactive”, the logGI50 (MCF7 [3]) was “inactive” and the logGI50 (A498) was “inactive”. The logGI50 (SK-MEL-5) was “inactive”, the logGI50 (CAKI-1) was “inactive” and the logGI50 (UACC-62) was “inactive”. For the same molecule, the logGI50 (NCI/ADR-RES) was “inactive”, the logGI50 (SNB-75) was “inactive” and the logGI50 (HT-29) was “inactive”. The logGI50 (T47D) was “inactive”, the logGI50 (MDA-MB-231) was “inactive” and the logGI50 (KM12) was “inactive”. The logGI50 (Hs-578T) was “inactive”, the logGI50 (SN12C) was “inactive” and the logGI50 (HL-60(TB)) was “inactive”. For the same molecule, the logGI50 (TK-10) was “inactive”, the logGI50 (SK-MEL-28) was “inactive” and the logGI50 (HCT-15) was “inactive”.

`CC(NC(=O)Nc1nccs1)(C(F)(F)F)C(F)(F)F` was tested, and the growth at 100 µM (MCF7 [4]) was 59%, the growth at 100 µM (SF-268 [5]) was 74% and the growth at 100 µM (NCI-H460 [6]) was 49%.
